Assay results as given in ChEMBL document CHEMBL4190282, “The Conjugated Double Bond of Coniferyl Aldehyde Is Essential for Heat Shock Factor 1 Mediated Cytotoprotection” (J Nat Prod, 2017).
Calls of active or inactive are those of the source. No cut-off for these calls is given here.

Legend:
[1] = target: T1, Heat shock factor protein 1 (Homo sapiens) (UniProt Q00613); test: Activation of HSF1 in human NCI-H460 cells expressing pGL4-hsp25 construct assessed as upregulation of hsp25 promoter activity at 10 to 30 uM after 12 hrs by luciferase reporter gene assay; format: cell-based
T1 sequence (whole entry): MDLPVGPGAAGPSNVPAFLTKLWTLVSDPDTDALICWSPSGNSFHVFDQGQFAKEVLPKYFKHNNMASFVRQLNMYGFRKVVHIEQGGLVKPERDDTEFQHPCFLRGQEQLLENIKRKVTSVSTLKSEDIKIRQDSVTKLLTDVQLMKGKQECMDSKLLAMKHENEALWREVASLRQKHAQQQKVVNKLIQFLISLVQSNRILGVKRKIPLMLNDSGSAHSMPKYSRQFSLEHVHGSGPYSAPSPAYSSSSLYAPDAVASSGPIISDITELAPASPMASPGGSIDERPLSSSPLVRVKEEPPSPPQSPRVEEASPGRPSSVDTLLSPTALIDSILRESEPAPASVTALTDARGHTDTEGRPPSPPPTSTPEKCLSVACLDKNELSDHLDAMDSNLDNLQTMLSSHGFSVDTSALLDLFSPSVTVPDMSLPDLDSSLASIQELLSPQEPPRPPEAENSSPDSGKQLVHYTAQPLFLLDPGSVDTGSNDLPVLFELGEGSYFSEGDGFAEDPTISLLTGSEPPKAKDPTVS
In short: (§1)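 NCI-H460 cells stably carrying hsp25 or hsp70 promoter–luciferase reporters, seeded, treated after 24 h at 10 or 30 μM and harvested 12 h later. Lysate luciferase normalized to β-galactosidase; mean of three independent experiments, fold-change vs negative control.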

[2] = target: T1, Heat shock factor protein 1 (Homo sapiens); test: Activation of HSF1 in human NCI-H460 cells expressing pGL4-hsp70 construct assessed as upregulation of hsp70 promoter activity at 10 to 30 uM after 12 hrs by luciferase reporter gene assay; format: cell-based; in short: as §1
NCI-H460 = test: Upregulation of HSF1 protein level in human NCI-H460 cells at 10 to 30 uM after 12 hrs by Western blot analysis; format: functional, cell-based
In short: (§2)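 NCI-H460 cells treated 12 h at 10 or 30 μM; HSF1, HSP27 and HSP70 detected by Western blot.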

[3] = target: T1, Heat shock factor protein 1 (Homo sapiens); test: Activation of HSF1 in human NCI-H460 cells assessed as upregulation of HSP25 protein levels at 10 to 30 uM after 12 hrs by Western blot analysis; format: cell-based; in short: as §2
[4] = target: T1, Heat shock factor protein 1 (Homo sapiens); test: Activation of HSF1 in human NCI-H460 cells assessed as upregulation of HSP70 protein levels at 10 to 30 uM after 12 hrs by Western blot analysis; format: cell-based; in short: as §2
[5] = target: T1, Heat shock factor protein 1 (Homo sapiens); test: Activation of HSF1 in human NCI-H460 cells assessed as upregulation of HSP25 protein levels at 1 uM after 12 hrs by Western blot analysis; format: cell-based
In short: (§3)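 Cells were grown to 30% confluence and treated for 12 h. Equal protein amounts were lysed and cleared at 13 000 rpm for 30 min at 4 °C, then boiled in sample buffer for 5 min. Proteins were resolved by 8% or 12% SDS-PAGE and transferred to nitrocellulose. Membranes were blocked in 5% milk/PBST, given primary antibody for 18 h at 4 °C and an HRP secondary, and developed by ECL.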

[6] = target: T1, Heat shock factor protein 1 (Homo sapiens); test: Activation of HSF1 in human NCI-H460 cells assessed as upregulation of HSP70 protein levels at 1 uM after 12 hrs by Western blot analysis; format: cell-based; in short: as §3
L132 = test: Cytotoxicity against human L-132 cells assessed as reduction in cell viability up to 20 uM after 24 hrs by MTT assay; format: cell-based; conditions: l132, 24 h
In short: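 L132 cells treated 24 h at indicated doses up to 20 μM. MTT (5 mg/mL in PBS) 4 h at 37 °C, formazan dissolved in DMSO, absorbance at 540 nm converted to cell number via calibration curve. Celastrol positive control.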

`COc1cc(CCCO)ccc1O` was tested, and the Activity [1] was “inactive”, the Activity [2] was “inactive” and the Activity (NCI-H460) was “inactive”. The Activity [3] was “inactive” and the Activity [4] was “inactive”.

With `CC1=C(O)C(=O)C=C2C1=CC=C1[C@@]2(C)CC[C@@]2(C)[C@@H]3C[C@](C)(C(=O)O)CC[C@]3(C)CC[C@]12C` [CELASTROL] the Activity [5] was “Active”, the Activity [6] was “Active” and the Activity (L132) was “Toxic”.

In the case of `COc1cc(CCC=O)ccc1O`, the Activity [1] was “inactive”, the Activity [2] was “inactive” and the Activity (NCI-H460) was “inactive”. For the same molecule, the Activity [3] was “inactive” and the Activity [4] was “inactive”.
